# TCR CD3 inh = inhibitors of human TCR-CD3 interaction, primary screen, biochemical, fluorescence, TAMRA-labeled TCR probe. inhibition, % at 9.4 µM. AID 651800, 2012. T-cell receptor (TCR). hit rate 0.37% among 360,000;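 note: recombinant mutant TCR 2C K166C tagged with TAMRA read by polarization; 0% = receptor in buffer alone and 100% = receptor with positive control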
# SIAE inh = human SIAE inhibitors, primary screen, biochemical, fluorescence polarization, FP-Rh probe, 1536-well HTS. Sialate O-acetylesterase (Homo sapiens), Q9HAT2. SIAE FP-Rh probe binding. inhibition, % at 9.66 µM. hit rate 0.69% among 370,000. AID 1053197, 2014;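 active = inhibition above a cutoff: mean of compounds within the control limits plus 3 SD of those, cut at about 17% in these data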;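 note: 0% = plate median of compound wells and 100% = probe without SIAE protein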
# HTRA1 inh = HTRA1 serine protease inhibitors, primary screen, biochemical, fluorescence polarization, HTS. recombinant HTRA1, FP-rhodamine activity-based probe. inhibition, % at 5.96 µM. hit rate 0.5% among 340,000; in the data active = inhibition above about 36%;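 note: 0% = enzyme with DMSO and 100% = wells lacking enzyme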
# Target sequence (Q92743 whole entry, looked up): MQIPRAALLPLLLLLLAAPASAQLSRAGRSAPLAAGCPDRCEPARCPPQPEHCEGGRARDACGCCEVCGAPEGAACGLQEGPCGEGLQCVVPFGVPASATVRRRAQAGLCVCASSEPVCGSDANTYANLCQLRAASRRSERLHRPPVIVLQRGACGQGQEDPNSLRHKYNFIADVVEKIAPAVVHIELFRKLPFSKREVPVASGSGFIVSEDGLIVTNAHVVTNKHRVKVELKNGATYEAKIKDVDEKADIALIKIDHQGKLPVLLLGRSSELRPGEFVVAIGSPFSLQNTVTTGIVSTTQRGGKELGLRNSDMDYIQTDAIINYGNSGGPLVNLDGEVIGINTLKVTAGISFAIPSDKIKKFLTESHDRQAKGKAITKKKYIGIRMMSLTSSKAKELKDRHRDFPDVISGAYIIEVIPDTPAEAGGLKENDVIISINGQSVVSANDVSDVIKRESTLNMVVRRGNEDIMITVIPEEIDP
# ABHD4 inh = ABHD4 inhibitors, primary screen, biochemical, fluorescence polarization, mouse; (Lyso)-N-acylphosphatidylethanolamine lipase (Mus musculus), Q8VD66; purified mABHD4, FP-Rh probe fluorescence polarization; inhibition, % at 8.92 µM; hit rate 0.54% among 370,000;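 active = inhibition exceeding the mean over every tested compound plus 3 SD, cut at about 30% in these data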;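 note: 0% = plate median of compound wells and 100% = S159A mutant with DMSO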
#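 Doses – 8.92 µM, single dose · Material – wild-type mouse ABHD4 protein · Replication – single well per compound (singlicate) · Measure – percent inhibition of probe binding, normalized to plate controls · Schedule – 45 min compound pre-incubation plus 60 min probe step, 25 °C · Detection – fluorescence polarization with parallel and perpendicular emission, 525/598 nm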
# PRMT1 FP inh = PRMT1 methyltransferase inhibitors, primary screen, biochemical, fluorescence polarization | Protein arginine N-methyltransferase 1 (Homo sapiens), Q99873 | recombinant PRMT1, activity-based probe fluorescence polarization | inhibition, % at 2.79 µM | hit rate 1.3% among 370,000 | AID 652257, 2013;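 active = inhibition above about 21% made by adding two undisclosed values, limit read from the data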
# PAD4 FP inh = human PAD4 inhibitors, primary screen, biochemical, fluorescence polarization, 1536-well format; recombinant PAD4, RCA probe fluorescence polarization; inhibition, % at 6.36 µM; hit rate 0.41% among 330,000; AID 485272, 2010;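 active = percent inhibition above a cutoff equal to the mean of all tested compounds plus 3 SD, cut at about 15% in these data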;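 note: 0% = PAD4 with RCA probe and DMSO and 100% = probe without PAD4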
# HTRA1 conf = HTRA1 protease inhibitors, retest, confirmation, biochemical, fluorescence polarization; shares compounds with HTRA1 inh; recombinant HTRA1, FP-rhodamine activity-based probe; inhibition, % at 5.96 µM; hit rate 66% among 1,600; AID 540248, 2011;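 active = mean inhibition over three repeats above a set limit taken from the earlier primary screen, cut at about 37% in these data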;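 note: 0% = HTRA1 with DMSO and 100% = wells lacking HTRA1; inhibitors block probe binding so polarization drops and inhibition rises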
# BSA probe FL = compounds interfering with TAMRA-BSA probe, counter-screen for TCR-CD3 interaction inhibitor project, biochemical, fluorescence, TAMRA-labeled BSA; shares compounds with TCR CD3 inh; TAMRA-labeled BSA probe fluorescence counterscreen; inhibition, % at 9.4 µM; hit rate 10% among 1,200; AID 652035, 2013; in the data active = inhibition above about 23%;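 note: 0% = buffer low control and 100% = reference high control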
# TCR-CD3 inh conf = TCR-CD3 interaction inhibitors, retest, confirmation, biochemical, fluorescence, TAMRA-labeled TCR probe | AID 652036, 2013 | inhibition, % at 9.4 µM | TAMRA-labeled TCR probe fluorescence binding assay | hit rate 48% among 1,200 | shares compounds with TCR CD3 inh
# PRMT1 confirm = PRMT1 methyltransferase inhibitors, confirmation, biochemical, fluorescence polarization, triplicate; shares compounds with PRMT1 FP inh; recombinant His-PRMT1, activity-based probe fluorescence polarization; inhibition, % at 2.79 µM; hit rate 42% among 3,300; AID 687036, 2013;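 active = mean inhibition across replicates above the hit cutoff derived for the earlier primary screen, cut at about 22% in these data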
# mABHD4 conf = ABHD4 inhibitors, retest, confirmation, biochemical, fluorescence polarization, mouse. shares compounds with ABHD4 inh. purified mABHD4, FP-Rh probe fluorescence polarization. inhibition, % at 8.92 µM. hit rate 55% among 1,800;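 active = mean inhibition across replicates above the hit cutoff set in the primary screen, cut at about 30% in these data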;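 note: 0% = wild-type ABHD4 with DMSO and 100% = catalytically dead S159A mutant with DMSO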
# * hit, by the source's call; . = not tested or not shown; ! = not active in a repeat. The list is not random: actives were taken first. Their share in the collection is about 2.9%. Cut-off read from the data, not from the text of the source, unless noted: active = inhibition above about 19%; inactive = the rest.
SMILES,TCR CD3 inh,SIAE inh,HTRA1 inh,ABHD4 inh,PRMT1 FP inh,PAD4 FP inh,HTRA1 conf,mABHD4 conf,others
COCC(=O)N[C@@H]1C[C@@H]2O[C@H](CO)CC[C@@H]2O[C@@H]1CCc1ccc(-c2ccccc2)cc1,.,0.3,.,0.9,1.7,.,.,.,
O=C(CC1SC(=Nc2ccccc2)N(CCO)C1=O)Nc1ccccc1 (stereo not given),0.3,-2.6,-1.9,1.1,0.8,-3.8,.,.,
C[C@@H]1OC(C2CCCCC2)N(C)[C@H]2C[C@H]3c4[nH]c5cccc(-c6cccc(F)c6)c5c4CCN3C(=O)[C@@H]12 (stereo not given in full),.,-2.0,.,4.8,6.8,.,.,.,
O=C(O)c1cccc(N/N=C(\N=Nc2ccccc2)c2ccccc2)c1,5.6,6.6,59.0*,71.5*,2.7,0.9,73.8*,103.9*,
CC(C)(C)c1ccc(OCCNCc2ccccc2)cc1,-2.2,-1.1,1.8,13.4,-2.2,4.8,.,.,
CC(C)N1Cc2nnn(Cc3ccc(F)cc3)c2-c2cc(F)ccc2S1(=O)=O,.,-6.2,.,-11.1,0.7,.,.,.,
O=C1CC(N(O)c2ccccc2)C(=O)N1c1cc(Cl)cc(Cl)c1 (stereo not given),25.1*,12.4,40.0*,45.3*,13.1,15.4*,35.9,10.1,BSA probe FL=2.8;TCR-CD3 inh conf=2.8
Cc1ccc(C2=C(O)C(=O)C(c3ccc(C)cc3)=C(O)C2=O)cc1,8.5,17.0,84.8*,45.8*,2.6,.,97.7*,60.4*,
COc1ccc(-c2cc(-c3nnc(SCC(=O)Nc4cccc(Cl)c4C)n3N)[nH]n2)cc1,.,0.8,.,-2.6,3.1,.,.,.,
C#CCN1C(C(=O)OC)CN(CCCCCC)CCS1(=O)=O (stereo not given),.,3.1,.,8.4,-4.4,.,.,.,
COc1ccc(C(=O)Nc2nc(CC(=O)NCCc3ccccc3)cs2)cc1,4.5,-1.3,-9.8,-4.8,-1.2,-5.7,.,.,
O=C(O)C(Cc1ccccc1)N1C(=O)/C(=C/C=C/c2ccco2)SC1=S (stereo not given),15.9,11.2,36.9*,41.8*,61.0*,.,14.8,-67.2,PRMT1 confirm=33.6*
Oc1c(Cl)cc(Cl)c2c1NCCC2,5.1,14.4,51.5*,38.0*,19.3,.,30.1,37.4*,
O=c1cc(-c2ccccc2)oc2cc(O)c(O)c(O)c12,37.7*,17.0,79.8*,51.9*,19.6,-8.1,85.4*,36.6*,BSA probe FL=-12.8;TCR-CD3 inh conf=24.3*
COc1ccc(Cn2cc(CN3[C@H](C)COc4cc(Br)ccc4S3(=O)=O)nn2)cc1,.,-2.3,.,3.2,-4.2,.,.,.,
O=c1cc2c(=O)oc3cc(O)c(O)oc3c2c(O)c1O,25.6*,12.2,46.7*,41.5*,27.0*,.,38.2*,34.1*,BSA probe FL=-18.7;TCR-CD3 inh conf=19.1*;PRMT1 confirm=31.2*
C=C1c2cccc(O)c2C(=O)C2C(=O)[C@]3(O)C(=O)C(C(N)=O)C(=O)[C@@H](N(C)C)[C@@H]3[C@@H](O)[C@H]12 (stereo not given in full),27.5*,47.0*,45.9*,84.8*,61.5*,-19.7,37.6*,16.8,BSA probe FL=-4.4;TCR-CD3 inh conf=14.2;PRMT1 confirm=22.5*
CCOC(=O)[C@@H](CCc1ccccc1)N[C@@H](C)C(=O)N1CCC[C@H]1C(=O)O,.,-5.4,.,0.2,-3.4,.,.,.,
Cc1cc(C(=O)N/N=C/c2ccc(O)c(O)c2O)c(C)n1-c1ccccc1,30.2*,14.8,67.3*,60.8*,3.6,.,66.9*,46.8*,BSA probe FL=-17.8;TCR-CD3 inh conf=28.9*
COC(=O)N1Cc2ccnnc2CC1c1ccccc1-c1ccc(OC)cc1 (stereo not given),-2.7,-0.1,.,6.0,5.1,.,.,.,
O=C1c2c(O)ccc(O)c2C(=O)c2c(NCCNCCO)ccc(NCCNCCO)c21,-6.8,11.2,72.0*,32.9*!,3.9,-2.8,58.7*,37.4*,
CC(C)c1cc2c(c(O)c1O)[C@@]13CCCC(C)(C)C1CC2OC3=O (stereo not given in full),-2.9,20.1*,48.3*,30.9*,36.3*,4.3,18.5,26.2,
COc1ccc(Cn2cc(CN3[C@@H](CC(C)C)COc4cccc(F)c4S3(=O)=O)nn2)cc1,.,-5.7,.,-1.0,-2.0,.,.,.,
CCOC(=O)c1c2c(n(Cc3ccccc3)c1C)C(=O)C(=O)c1ccccc1-2,9.9,13.0,46.0*,38.5*,-0.1,.,43.0*,53.8*,
Cn1nc(C(=O)NC2CCCCC2)c2c1-c1ccccc1SC2,0.6,-7.2,-9.4,3.6,-0.5,1.1,.,.,
SMILES,TCR CD3 inh,SIAE inh,HTRA1 inh,ABHD4 inh,PRMT1 FP inh,PAD4 FP inh,HTRA1 conf,mABHD4 conf,others
CCCN1CCCCC(NC(=O)COCc2ccccc2)C1=O (stereo not given),-7.2,-1.0,.,-11.3,4.7,.,.,.,
O=C(CSc1nc2ccccc2o1)N/N=C/c1ccc(O)c(O)c1,12.8,16.1,36.8*,34.3*,19.7,2.1,65.9*,29.0,
COC(=O)c1c(C(=O)OC)c2cccc3cc(-c4ccccc4)c4ccc1c4n32,9.5,8.2,38.6*,35.9*,0.8,6.5,57.6*,34.7*,
Oc1cc(CNCc2ccccc2)c(O)cc1CNCc1ccccc1,7.5,12.2,57.0*,41.5*,20.4,.,52.2*,57.7*,
O=C(CC(=O)c1ccccc1)Nc1cccnc1,-1.7,5.0,-0.5,1.4,7.5,0.8,.,.,
Cc1cc(C)c(CN2CCN(C(=O)Cn3cc(C)c(=O)[nH]c3=O)CC2)c(C)c1,-5.3,-1.2,.,-5.4,-0.7,.,.,.,
O=C(N=C1N(CC2CC2)CC2(C=C3CCCCC3n3c(=O)n(-c4ccccc4)c(=O)n32)N1C(=O)OCc1ccccc1)c1ccccc1 (stereo not given),.,1.5,.,0.7,-0.1,.,.,.,
Cc1ccc(NC(=S)NNc2ccc(C(=O)O)cc2[N+](=O)[O-])cc1C,28.1*,7.5,48.8*,69.5*,2.2,1.3,40.6*,47.4*,BSA probe FL=-4.3;TCR-CD3 inh conf=14.9
CCN(CC)S(=O)(=O)c1cccc(C(=O)N/N=C/c2cc(OC)c(O)c(OC)c2)c1,1.3,0.0,2.3,-0.2,-0.7,2.3,.,.,
COCC(=O)N1CCC(C(=O)NC2CCCc3ccccc32)CC1 (stereo not given),.,-2.2,.,1.3,-2.2,.,.,.,
